Assay outcomes deposited in PubChem by several laboratories.
HCT116 PTEN-null: growth suppression of PTEN-null HCT116, primary screen, cell-based, CellTiter-Glo; HCT116 PTEN-null viability, 60 h; stronger effect = lower value; viability, % at 10 µM; 140,000 tested, 1.2% active; AID 827, 2007;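 active = viability at or below a set limit, 4 SD under the median of all tested compounds, cut at about 3.7% in these data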;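 note: PTEN knockout HCT116 line with beta catenin targeted HCT116 as companion control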
Autophagy mod: autophagy modulators in MEF cells, primary screen, imaging, high-content, MEF GFP-LC3 | calls only at 10 µM (by protocol) | AID 463193, 2010 | 190,000 tested, 0.98% active | MEF GFP-LC3 puncta imaging; test concentration mostly 10 µM;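 active = percentage of spot-positive cells more than 3 SD above its plate mean, without a fluorescence outlier flag or 80% toxicity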;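 note: spot-positive cell cutoff set from DMSO-treated cells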
Lmaj promast: Leishmania major promastigote growth inhibition, primary screen; 200,000 tested, 9% active; inhibition, % at 10 µM; AID 1063, 2008; Leishmania major promastigotes, resazurin fluorescence viability; in the data active = inhibition above about 50%;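 note: promastigotes grown with compound for 44 hours at 28 °C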
HCT116 bCat-KO: primary screen for growth suppressors in beta-catenin knockout HCT116 cells (colon tumor, human) | HCT116 beta-catenin knockout viability, CellTiter-Glo, 60 h; stronger effect = lower value | viability, % at 10 µM | 140,000 tested, 1.5% active | AID 818, 2007;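 active = viability at or under a set limit, the compound median less 4 SD, cut at about 6% in these data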;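 note: 0% = Hyamine 1622 control at 20 µM and 100% = untreated cell control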
Dynein transport: inhibitors of GR-EGFP nuclear translocation, primary screen, dynein cargo transport inhibitor project, imaging, high-content, 3617.4 mouse cells; test concentration mostly 20 µM; stimulated with dexamethasone, 1 µM; stronger effect = lower value; AID 1381, 2008; 220,000 tested, 0.47% active; z-score, hits read low;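 active = plate z-score of nuclear minus cytoplasmic receptor signal below a set negative limit, without overly bright fluorescence or cell loss, cut at about -3.5 in these data, passing the limit was not always enough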;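 note: z-score of nuclear minus cytoplasmic ring GR-EGFP intensity difference per well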
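Schedule: 48 h induction, then 1 h compound, then 30 min agonist, 37 °C. Buffer or medium: tetracycline-free induction medium containing charcoal-stripped FBS. Reagent: 1.0 µM final dexamethasone stimulus. Evaluation: nuclear versus cytoplasmic GR-EGFP signal, averaged per well. Signal: high-content fluorescence imaging after fixation.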
An asterisk follows results filed as active; i = inactive; . = not tested or not shown; + = active, no number. This is a sample that favours compounds with a hit; in the whole collection about 9.2% have one here.

SMILES	HCT116 PTEN-null	Autophagy mod	Lmaj promast	HCT116 bCat-KO	Dynein transport
COc1cccc(CC2(CO)CCCN(Cc3ccc(C)s3)C2)c1 (stereo not drawn)	.	i	66.7*	.	-1.01
CCOC(=O)c1c(NC(=O)c2ccco2)sc2c1CCCC2	104.1	i	-7.9	102.1	-0.937
C/C(=N\Nc1nc2ccccc2[nH]1)c1ccc(N2CCOCC2)cc1	.	i	100.4*	.	1.31
CCN(CC)CC(=O)Nc1c(C)cc(C)cc1C	83.9	.	-3.1	85.2	-0.0596
CC(C)[C@H](Nc1ccc(S(=O)(=O)N2CCOCC2)cc1[N+](=O)[O-])C(=O)OCC(=O)N(C(C)C)C(C)C	90.0	i	81.7*	84.2	0.524
NC(=O)C1CCN(Cc2nc(-c3ccccc3)no2)CC1	99.5	i	-2.5	101.3	-0.54
O=C(Cn1cccc1C(=O)c1ccccc1)NCc1ccc2c(c1)OCO2	94.7	i	1.6	94.4	-0.417
Cc1ccc2nc(NC(=O)C(NS(=O)(=O)c3cccc4nsnc34)C(C)C)sc2c1 (stereo not drawn)	79.9	i	96.2*	82.7	1.54
O=C(O)c1ccc2c(=O)n3c(nc2c1)/C(=C/c1ccccc1C(F)(F)F)CCCC3	100.1	+	-7.5	96.2	0.102
O=C(Nc1ccc(N2CCCCCC2)cc1)c1ccccc1Cl	.	i	57.1*	.	0.902
CC(=O)c1ccc(OCC(O)CN2CCN(CCN3C(=O)c4cccc5cccc(c45)C3=O)CC2)cc1 (stereo not drawn)	36.7	i	90.8*	34.6	-0.236
COc1ccc(-c2n[nH]c(C)c2-c2cnn(-c3ccccc3)c2)c(O)c1C	61.1	i	67.3*	76.1	-1.14
CCCn1c(=N)n(CC(O)COc2ccc(C)cc2)c2ccccc21 (stereo not drawn)	.	.	.	.	-0.542
Cc1ccc(NC(=O)c2ccccc2NS(=O)(=O)c2ccc(Cl)s2)cc1	38.2	i	52.7*	43.6	-0.956
Cc1nc([N+](=O)[O-])c(C(=O)OCc2ccccc2C#N)n1C	.	i	4.7	.	-0.347
O=S(=O)(c1ccc(F)c(F)c1)N1CCN(Cc2ccc3c(c2)OCO3)CC1	98.5	i	78.0*	103.2	0.294
Cc1cc(OCCNCCO)cc(C)c1Cl	85.5	i	66.3*	84.6	-0.577
CN(C)S(=O)(=O)c1ccc(N2CCCC2)c(C(=O)Nc2nc3c(ccc4ccccc43)s2)c1	78.0	i	96.6*	86.5	-0.808
CCCCNC(=O)CSc1nc2ccccc2c(=O)n1CC1COc2ccccc2O1 (stereo not drawn)	70.0	i	-3.7	66.8	-0.5
CC1CCCCN1CCNC(=O)c1ccc2c(=O)n(CCc3ccccc3)c(=O)[nH]c2c1 (stereo not drawn)	76.6	i	62.9*	70.4	-0.624
CN(C)c1ccc(/C=N/NC(N)=S)cc1[N+](=O)[O-]	.	i	-3.3	.	-0.316
Cc1ccccc1CN1C(=O)Nc2ccccc2C(=O)N1C(C)(C)C	92.5	i	-1.8	95.3	-1.3
Cc1cc(C(=O)c2cnc(/N=C/N(C)C)s2)cc(C)c1O	78.3	i	-3.4	74.0	-0.195
CC1=CC(C)(C)N2C(=O)C3(SCC(=O)N3c3ccc(F)cc3)c3cc(C)cc1c32 (stereo not drawn)	30.3	i	92.2*	44.4	-0.635
O=C(NC(Cc1ccccc1)C(=O)O)c1ccccc1 (stereo not drawn)	107.9	i	4.4	98.8	1.71
SMILES	HCT116 PTEN-null	Autophagy mod	Lmaj promast	HCT116 bCat-KO	Dynein transport
CCOCCCn1c(=N)c(C(=O)NCCN2CCOCC2)cc2c(=O)n3cccc(C)c3nc21	57.1	i	61.0*	44.7	-0.471
COc1cc(/C=N/NC(=O)CCC(=O)NCc2ccccc2)cc(OC)c1OC	0.3*	i	-1.6	0.4*	1.09
COc1ccc(CNCc2ccco2)cc1OCc1ccccc1	99.9	i	99.8*	93.6	0.142
COC(=O)C1CCN(c2cc(=O)n(Cc3ccc(F)cc3)c(=O)[nH]2)CC1	90.0	i	-2.2	95.7	0.413
O=C(/C=C/c1ccc(Cl)c([N+](=O)[O-])c1)Nc1ccc(N2CCCC2)cc1	44.5	i	66.8*	63.2	0.932
FC(F)Oc1ccc(NC(=S)N2CCN(Cc3ccccc3)CC2)cc1	.	i	79.5*	.	0.96
Oc1ccccc1N=Cc1ccc[nH]1	100.4	i	99.7*	91.9	0.569
CC(NC(=S)Nc1c(Br)cccc1OC(F)F)C(C)(C)C (stereo not drawn)	72.8	i	59.9*	66.0	-0.192
COC(=O)C1=C(C)N(C)C(C)=C(C(=O)OC)C1c1ccc(F)c(Br)c1	56.3	i	76.5*	60.1	-0.847
Cc1nn2c(N3CCN(C)CC3)cc(C(C)(C)C)nc2c1-c1ccccc1	.	.	.	.	1.7
CCCOc1ccc(C(=O)C(CN2CCCC2)c2ccccc2)cc1 (stereo not drawn)	0.9*	i	100.4*	1.3*	-3.35
O=[N+]([O-])c1ccc(/C=[N+](\[O-])CCO)o1	.	.	.	.	0.943
Cc1ccc(NS(=O)(=O)c2ccc(-c3csc(C)n3)s2)c(C)c1	.	.	.	.	-0.186
CC1=NN(c2nc3ccccc3[nH]2)C(=O)C1Cc1ccccc1 (stereo not drawn)	.	.	.	.	-0.432
COc1ccc(C(=O)O/N=C/c2c(C(F)(F)F)nn(C)c2SCc2ccccc2Cl)cc1	12.7	i	-0.1	4.2*	-0.83
COc1ccc(C2CC(=O)c3cnc(NC(=O)c4ccccc4OC)nc3C2)c(OC)c1 (stereo not drawn)	80.8	i	86.2*	73.8	0.345
CCN(CC)c1c([N+](=O)[O-])c(=O)oc2ccccc12	.	i	-4.5	.	-0.282
COc1cc2c(cc1OC)CN(Cc1cc(=O)oc3cc(C)c(Cl)cc13)CC2	58.7	i	60.0*	81.5	-0.947
Cc1ccc(C)c(N2CCN(CCCNC(=O)Cn3cccc3C(=O)c3ccccc3C)CC2)c1	.	+	92.6*	.	2.89
CCN(CC)c1ccc(C(=O)NN)cc1	.	i	5.3	.	0.313
CC(=O)NNc1ncnc2c1cnn2-c1ccc(C)c(Cl)c1	.	i	-7.0	.	-0.768
CCN(CC)c1ccc(NC(=O)c2ccccc2Br)cc1S(=O)(=O)Nc1ccccc1OC	66.8	i	96.7*	68.3	0.339
CN(c1nc2c(c(=O)n(C)c(=O)n2C)n1CC(=O)c1ccccc1)C1CCCCC1	87.0	i	6.1	90.2	0.347
COc1ccc(Nc2nnc(-c3ccccc3)c3ccccc23)cc1C(=O)N1CCCCC1	60.5	i	26.3	77.0	0.249
O=S(=O)(c1cccc(F)c1)N1CCN(Cc2ccc3c(c2)OCO3)CC1	90.2	i	73.6*	95.6	3.58
COC(=O)CC/C(O)=C1\C(=O)CC(C)(C)CC1=NCc1nc2ccccc2[nH]1	.	i	-3.6	.	0.447
